Drawing on ChEMBL document CHEMBL1155643, “Isolation of a novel protein tyrosine phosphatase inhibitor, 2-methyl-fervenulone, and its precursors from Streptomyces” (J Nat Prod, 2000), this text covers Activity for two compounds.

One assay relates to Yersinia sp. Kind of assay: Inhibition of Yersinia sp. protein tyrosine phosphatase yop at 1 uM relative to control. Further details: scale not given: the % may be the effect or the level left. In a few lines: (§1)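 Commercial phosphatase. pNPP dephosphorylation with 2 mM pNPP in 50 mM sodium acetate pH 5.5, 0.5 mg/mL BSA, 0.5 mM dithiothreitol, at 30 °C. Reactions stopped within the linear phase. Activity expressed as percent of the control without inhibitor. Mean of three separate enzyme preparations, each assayed in duplicate, ± S.D.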

A short description of assay [1]: Inhibition of protein tyrosine phosphatase epsilon D1D2 domain at 1 uM relative to control. Further details: scale not given: the % may be the effect or the level left. In a few lines: (§2)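 Bacterially expressed, purified PTPα or PTPε. pNPP (2 mM) dephosphorylation in 50 mM sodium acetate pH 5.5 with 0.5 mg/mL BSA and 0.5 mM DTT, at 30 °C, stopped during the linear phase. Percent activity relative to the uninhibited control. Average of three enzyme preparations, each run in duplicate, ± S.D.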

Assay [2] in a line: Inhibition of protein tyrosine phosphatase CD45 domain at 1 uM relative to control. Further details: scale not given: the % may be the effect or the level left. In short, it runs like this:
as §1

In assay [3] the target is T1, Tyrosine-protein phosphatase non-receptor type 2 (Homo sapiens) (UniProt P17706).
T1 sequence (whole entry): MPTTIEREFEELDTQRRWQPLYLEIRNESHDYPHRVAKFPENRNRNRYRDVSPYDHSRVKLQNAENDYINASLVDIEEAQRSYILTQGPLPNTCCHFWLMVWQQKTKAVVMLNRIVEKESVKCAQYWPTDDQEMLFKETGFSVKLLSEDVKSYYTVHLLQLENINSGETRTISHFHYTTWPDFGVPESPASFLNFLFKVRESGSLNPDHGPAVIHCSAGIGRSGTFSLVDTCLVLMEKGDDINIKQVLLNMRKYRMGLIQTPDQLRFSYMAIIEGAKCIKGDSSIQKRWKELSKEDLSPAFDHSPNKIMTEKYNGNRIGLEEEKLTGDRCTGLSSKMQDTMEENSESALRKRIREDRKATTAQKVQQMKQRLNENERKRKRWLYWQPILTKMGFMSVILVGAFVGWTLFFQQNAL
The assay can be described thus: Inhibition of TCPTP at 1 uM relative to control. Also on record: scale not given: the % may be the effect or the level left. In a few lines:
as §1

Assay [4] is described as follows: Inhibition of protein tyrosine phosphatase alpha D1D2 domain at 1 uM relative to control. Also on record: scale not given: the % may be the effect or the level left. In a few lines: as §2
A short description of assay [5]: Inhibition of protein tyrosine phosphatase LAR-D1 domain at 1 uM relative to control. Also on record: scale not given: the % may be the effect or the level left. In a few lines:
as §1

Assay [6] addresses T2, Serine/threonine-protein phosphatase (Enterobacteria phage lambda) (UniProt P03772).
T2 sequence (whole entry): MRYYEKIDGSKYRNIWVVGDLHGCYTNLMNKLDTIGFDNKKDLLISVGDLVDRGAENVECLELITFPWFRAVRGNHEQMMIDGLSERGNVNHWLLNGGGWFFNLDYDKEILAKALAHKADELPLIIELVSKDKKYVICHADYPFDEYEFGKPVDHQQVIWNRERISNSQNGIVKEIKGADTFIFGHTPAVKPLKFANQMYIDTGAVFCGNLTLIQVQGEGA
Kind of assay: Inhibition of enterobactera phage lambda PP at 1 uM relative to control. Further details: scale not given: the % may be the effect or the level left. In short, it runs like this:
(§3)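 Commercial enzyme acting on 2 mM pNPP in 50 mM sodium acetate with 0.5 mg/mL BSA and 0.5 mM DTT, at 30 °C, linear phase. pH 7 for CIP; pH 5.5 plus 2 mM Mn2+ for λPP. Percent of the no-inhibitor control. Three enzyme preparations, each in duplicate, ± S.D.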

For the next assay, the species on record is Bos taurus. The assay can be described thus: Inhibition of calf intestinal alkaline phosphatase at 1 uM relative to control. Also on record: scale not given: the % may be the effect or the level left. In short, it runs like this: as §3
For assay [7], the system named is Mycolicibacterium smegmatis. Kind of assay: Antimicrobial activity against Mycobacterium smegmatis at 50 uM. The assay is classed as functional, organism-based.
Assay [8] concerns Mycolicibacterium smegmatis. Kind of assay: Antimicrobial activity against Mycobacterium smegmatis at 100 uM. The assay is classed as functional, organism-based.
Assay [9] has as its system Staphylococcus aureus. Kind of assay: Antimicrobial activity against Staphylococcus aureus at 50 uM. The assay is classed as functional, organism-based.
For assay [10], the system named is Staphylococcus aureus. The assay can be described thus: Antimicrobial activity against Staphylococcus aureus at 100 uM. Format: functional, organism-based.
Assay [11] has as its system Escherichia coli. Kind of assay: Antimicrobial activity against Escherichia coli at 50 uM. Format: functional, organism-based.
Assay [12] has as its system Escherichia coli. Kind of assay: Antimicrobial activity against Escherichia coli at 100 uM. Format: functional, organism-based.
Assay [13] relates to Enterococcus faecalis. The assay can be described thus: Antimicrobial activity against Enterococcus faecalis at 50 uM. Format: functional, organism-based.
Assay [14] deals with Enterococcus faecalis. The assay can be described thus: Antimicrobial activity against Enterococcus faecalis at 100 uM. Format: functional, organism-based.
Assay [15] has as its system Proteus vulgaris. The assay can be described thus: Antimicrobial activity against Proteus vulgaris at 50 uM. Format: functional, organism-based.
The test system of assay [16] is Proteus vulgaris. The assay can be described thus: Antimicrobial activity against Proteus vulgaris at 100 uM. The assay is classed as functional, organism-based.
The subject of assay [17] is Pseudomonas aeruginosa. The assay can be described thus: Antimicrobial activity against Pseudomonas aeruginosa at 50 uM. The assay is classed as functional, organism-based.
The test system of assay [18] is Pseudomonas aeruginosa. Kind of assay: Antimicrobial activity against Pseudomonas aeruginosa at 100 uM. The assay is classed as functional, organism-based.
In assay [19] the test system is Candida albicans. Kind of assay: Antimicrobial activity against Candida albicans at 50 uM. Format: functional, organism-based.
Assay [20] concerns Candida albicans. Kind of assay: Antimicrobial activity against Candida albicans at 100 uM. The assay is classed as functional, organism-based.
Assay [21] has as its system Curvularia. The assay can be described thus: Antimicrobial activity against Curvularia sp. at 50 uM. Format: functional, organism-based.
The test system of assay [22] is Curvularia. Kind of assay: Antimicrobial activity against Curvularia sp. at 100 uM. The assay is classed as functional, organism-based.

The source made the active and inactive calls. The calls are words filed in the database; no cut-off is given here.

Take `Cn1nc2c(nc1=O)n(C)c(=O)n2C`: the Activity with Yersinia sp. turned out to be 95%; in assay [1], 99%; in [2] it was 96%; in assay [3] it was 99%; in [4] it was 98%; in [5], 97%. For the same compound, the Activity in [6] worked out at 100%; in the assay filed under Bos taurus, 99%.

Regarding `Cn1nc2c(nc1=O)c(=O)n(C)c(=O)n2C`, the Activity turned out to be 10% with Yersinia sp.; 17% in assay [1]; 15% in assay [2]; 34% in assay [3]; 17% in assay [4]; 17% in [5]. The Activity in assay [6] is 48%; in the assay filed under Bos taurus, 100%. For the same compound, the result (in assay [7]; in assay [8]; in the assay on Staphylococcus aureus [9]; in the assay with Staphylococcus aureus [10]; in the assay on Escherichia coli [11]; with Escherichia coli [12]) was inactive. Also, the result with Enterococcus faecalis [13], in the assay with Enterococcus faecalis [14], with Proteus vulgaris [15], with Proteus vulgaris [16], in the assay with Pseudomonas aeruginosa [17] and in the assay on Pseudomonas aeruginosa [18] was inactive. The outcome with Candida albicans [19], with Candida albicans [20], with Curvularia [21] and in the assay with Curvularia [22] was inactive.
